Test [1] addresses T1, Histamine H2 receptor (Homo sapiens, UniProt P25021). Kind of test: Displacement of [3H]UR-DE257 from human histamine H2 receptor stably expressed in baculovirus infected Sf9 cell membrane co-expressing RG-Salpha S incubated for 60 mins by scintillation counting analysis. The class given is cell membranes. (In general: Loss of bound radioactivity is the signal in a displacement assay; it reports binding, not function.)

The target in test [2] is Histamine H1 receptor (Homo sapiens, UniProt P35367).
Chain of Histamine H1 receptor (P35367 whole entry): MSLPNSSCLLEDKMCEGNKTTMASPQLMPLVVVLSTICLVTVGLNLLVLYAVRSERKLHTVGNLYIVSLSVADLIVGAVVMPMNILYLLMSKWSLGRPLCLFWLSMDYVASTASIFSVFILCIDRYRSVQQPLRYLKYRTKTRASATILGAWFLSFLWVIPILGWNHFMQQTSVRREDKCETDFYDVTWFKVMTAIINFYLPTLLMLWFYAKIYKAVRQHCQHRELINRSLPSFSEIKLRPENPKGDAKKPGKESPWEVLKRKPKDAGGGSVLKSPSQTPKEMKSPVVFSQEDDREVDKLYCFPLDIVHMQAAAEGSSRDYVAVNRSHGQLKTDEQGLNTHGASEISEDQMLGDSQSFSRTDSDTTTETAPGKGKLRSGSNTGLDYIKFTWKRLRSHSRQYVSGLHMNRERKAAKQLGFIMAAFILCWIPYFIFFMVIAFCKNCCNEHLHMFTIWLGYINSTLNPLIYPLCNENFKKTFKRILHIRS
Test [3] deals with Histamine H4 receptor (Homo sapiens, UniProt Q9H3N8).
Chain of Histamine H4 receptor (Q9H3N8 whole entry): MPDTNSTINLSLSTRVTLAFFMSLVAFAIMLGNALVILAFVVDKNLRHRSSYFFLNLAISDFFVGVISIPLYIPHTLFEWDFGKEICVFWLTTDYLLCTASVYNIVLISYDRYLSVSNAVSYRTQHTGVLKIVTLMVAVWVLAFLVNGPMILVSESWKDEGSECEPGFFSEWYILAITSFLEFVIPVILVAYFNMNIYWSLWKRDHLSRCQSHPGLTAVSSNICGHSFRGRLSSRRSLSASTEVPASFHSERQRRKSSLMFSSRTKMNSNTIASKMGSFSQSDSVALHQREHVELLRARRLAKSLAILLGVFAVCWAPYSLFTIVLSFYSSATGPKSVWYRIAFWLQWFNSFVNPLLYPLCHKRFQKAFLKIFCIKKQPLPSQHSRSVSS
The target of test [4] is T2, Histamine H3 receptor (Homo sapiens, UniProt Q9Y5N1).
T2 sequence (Q9Y5N1 whole entry): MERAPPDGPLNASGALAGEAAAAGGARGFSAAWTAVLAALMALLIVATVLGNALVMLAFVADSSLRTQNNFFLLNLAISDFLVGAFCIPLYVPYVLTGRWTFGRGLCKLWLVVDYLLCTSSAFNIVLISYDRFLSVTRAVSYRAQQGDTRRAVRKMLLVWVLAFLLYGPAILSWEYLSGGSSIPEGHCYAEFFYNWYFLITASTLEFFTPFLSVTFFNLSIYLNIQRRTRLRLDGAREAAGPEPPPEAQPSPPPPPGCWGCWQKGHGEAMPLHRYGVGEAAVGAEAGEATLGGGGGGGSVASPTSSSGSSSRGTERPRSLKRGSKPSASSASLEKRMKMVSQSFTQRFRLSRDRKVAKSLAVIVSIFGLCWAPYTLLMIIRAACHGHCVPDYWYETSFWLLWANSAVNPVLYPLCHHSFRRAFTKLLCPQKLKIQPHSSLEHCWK
For test [5], the target named is T2, Histamine H3 receptor. Kind of test: Displacement of [3H]UR-PI294 from human histamine H3 receptor stably expressed in baculovirus infected Sf9 cell membrane co-expressing G-alphai2 and G-beta1gamma2 incubated for 60 mins by scintillation counting analysis. The class given is cell membranes. The method, boiled down:
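hH3R + Gαi2 + Gβ1γ2 expressed in Sf9 membranes. […] Mean ± SEM from N independent experiments in triplicate.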

For test [6], the target named is T1, Histamine H2 receptor. Kind of test: Agonist activity at human histamine H2 receptor stably expressed in HEK293T cells co-expressing NlucN-mGs/hH2R-NlucC assessed as induction of mini-Gs protein recruitment using furimazine as substrate measured for 45 mins by luminescence assay.
For test [7], the target named is T3, D(2) dopamine receptor (Homo sapiens, UniProt P14416). The class given is functional, cell-based, HEK293T.
T3 sequence (P14416 whole entry): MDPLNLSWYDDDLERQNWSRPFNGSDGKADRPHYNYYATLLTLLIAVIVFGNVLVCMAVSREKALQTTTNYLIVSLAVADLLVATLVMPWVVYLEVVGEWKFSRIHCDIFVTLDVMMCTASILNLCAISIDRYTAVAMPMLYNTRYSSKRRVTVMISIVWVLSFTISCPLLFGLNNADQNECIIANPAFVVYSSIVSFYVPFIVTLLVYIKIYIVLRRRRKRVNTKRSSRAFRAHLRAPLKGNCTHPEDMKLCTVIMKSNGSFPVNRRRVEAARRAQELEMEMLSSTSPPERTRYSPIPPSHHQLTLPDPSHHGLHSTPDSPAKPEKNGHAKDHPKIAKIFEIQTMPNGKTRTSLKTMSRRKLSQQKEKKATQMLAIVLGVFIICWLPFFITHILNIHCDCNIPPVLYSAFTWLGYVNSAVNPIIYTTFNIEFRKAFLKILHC
In test [8] the target is T3, D(2) dopamine receptor. Kind of test: Displacement of [3H]N-methylspiperone from human D2 long receptor stably expressed in HEK293T cells co-expressing luciferase and CEK incubated for 140 mins by radioligand competition binding based assay. Format: cell-based.
Test [9] has as its target T4, D(3) dopamine receptor (Homo sapiens, UniProt P35462). Put plainly: Agonist activity at human D3 receptor stably expressed in HEK293T cells co-expressing ElucN-betaarr2 hD3R-ElucC by beta-arrestin2 recruitment assay. The class given is functional, cell-based. For orientation: Arrestin recruitment assays detect the binding of arrestin to an activated receptor.
Test [10] addresses T4, D(3) dopamine receptor. Put plainly: Displacement of [3H]N-methylspiperone from human D3 receptor stably expressed in HEK293T cells co-expressing luciferase and CEK incubated for 140 mins by radioligand competition binding based assay. Format: cell-based.
Test [11] concerns the target T1, Histamine H2 receptor. Kind of test: Agonist activity at human histamine H2 receptor stably expressed in HEK293T cells co-expressing ARRB2 incubated for 60 mins by beta-arrestin2 recruitment assay. The class given is functional, cell-based.

As a reminder, the Ki is the dissociation constant of the complex between target and ligand, obtained from inhibition or displacement. A higher Ki goes with lower affinity. In general, Kd refers to a measure of binding affinity in units of concentration. Low readings indicate higher affinity, high ones lower affinity. For orientation: EC50 means the midpoint of the concentration-response curve.

Where only a bound is given, the exact number is not on record here.

T1 sequence (P25021 whole entry): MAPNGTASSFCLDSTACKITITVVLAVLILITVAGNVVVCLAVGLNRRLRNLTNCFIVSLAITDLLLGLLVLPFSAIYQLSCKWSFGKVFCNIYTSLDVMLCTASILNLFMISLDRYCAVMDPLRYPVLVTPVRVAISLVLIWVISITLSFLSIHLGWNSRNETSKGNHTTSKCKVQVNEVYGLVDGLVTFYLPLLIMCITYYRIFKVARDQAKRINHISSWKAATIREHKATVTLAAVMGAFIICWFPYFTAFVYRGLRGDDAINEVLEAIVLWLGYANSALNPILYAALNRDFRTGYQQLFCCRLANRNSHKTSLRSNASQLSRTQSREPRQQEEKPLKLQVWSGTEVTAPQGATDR
T4 sequence (P35462 whole entry): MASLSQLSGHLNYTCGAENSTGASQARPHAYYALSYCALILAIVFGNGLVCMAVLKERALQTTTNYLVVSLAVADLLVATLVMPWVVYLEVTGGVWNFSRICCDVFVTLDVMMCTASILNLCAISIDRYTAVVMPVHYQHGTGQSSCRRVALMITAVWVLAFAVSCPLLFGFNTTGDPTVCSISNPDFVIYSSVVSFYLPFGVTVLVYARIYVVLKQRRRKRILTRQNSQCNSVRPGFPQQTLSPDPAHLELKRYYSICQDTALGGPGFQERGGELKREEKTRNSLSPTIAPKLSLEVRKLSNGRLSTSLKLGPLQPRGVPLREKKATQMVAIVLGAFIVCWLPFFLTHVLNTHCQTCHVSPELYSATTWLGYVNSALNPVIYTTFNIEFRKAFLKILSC

With `N/C(=N\C(=O)NCc1ccccc1)NCC1CCc2nc(N)sc2C1` (stereo unspecified), the Ki in test [1] is 302 nM; in test [2] it was 3890 nM; in [3] it was 5890 nM; in test [4], 11200 nM. The Kd in test [2] is 4.5 nM; in test [3], 16 nM; in test [4], 3 nM.

Take `Cc1ccc(CC(C)CNC(=O)/N=C(\N)Nc2ccc(-c3sc(N)nc3C)cc2)cc1` (stereo unspecified): the Ki in test [1] is 331 nM; in test [2], 1820 nM; in test [3], 6310 nM; in test [4] it was 8320 nM; in [5], 8320 nM. The results for the Kd in test [2], in test [3] and in test [4] were 4.5 nM, 16 nM and 3 nM, respectively.

Consider `N/C(=N\C(=O)NCc1ccccc1)NCCCc1cnc(N)s1`, for which the Ki is 26.9 nM in test [1]; 5620 nM in test [2]; above 10000 nM in test [3]; above 10000 nM in test [5]; 4570 nM in test [8]; 74.1 nM in test [10]. For the same compound, the concentration giving a half-maximal response (EC50) was 4.9 nM in test [6], 3390 nM in [7], 67.6 nM in test [9] and 49 nM in test [11]. The Kd in [2] is 4.5 nM; in [3], 16 nM.

For the compound `Cc1nc(N)sc1-c1ccc(N/C(N)=N/C(=O)NC2CCCCC2)cc1`, the Ki in test [1] was 550 nM; in test [2], 5500 nM; in test [3], 6920 nM; in test [4], 12300 nM; in test [5], 12300 nM. In addition, the values for the Kd in [2], in test [3] and in test [4] were 4.5 nM, 16 nM and 3 nM, respectively.

For `Cc1nnc(CCCN/C(N)=N/C(=O)NCCCCCCCCN)s1`, the Ki was 1820 nM in test [1], 309 nM in test [2], above 10000 nM in [3] and 11700 nM in test [5]. The results for the Kd in test [2] and in test [3] were 4.5 nM and 16 nM, respectively.

On to `Cc1ccc(CC(C)CNC(=O)/N=C(\N)NCCCc2nnc(N)o2)cc1` (stereo unspecified), for which the Ki was 676 nM in test [1], 2690 nM in test [2], above 10000 nM in test [3] and 9120 nM in test [5]. In addition, the Kd in test [2] was 4.5 nM; in [3] it was 16 nM.

Take `Cc1ccc(CC(C)CNC(=O)/N=C(\N)NCC2CCc3nc(N)sc3C2)cc1` (stereo unspecified): the Ki is 107 nM in test [1], 182 nM in test [2], 3390 nM in [3] and 1950 nM in test [4]. The Kd is 4.5 nM in [2], 16 nM in [3] and 3 nM in test [4].

Turning to `Cc1nc(N)sc1-c1ccc(N/C(N)=N/C(=O)NCc2ccccc2)cc1`, the Ki was 214 nM in test [1]; 1290 nM in [2]; 12000 nM in test [3]; 8510 nM in test [4]; 8510 nM in test [5]. In addition, the results for the Kd in [2], in test [3] and in test [4] were 4.5 nM, 16 nM and 3 nM, respectively.

Consider `Cc1ccc(CC(C)CNC(=O)/N=C(\N)Nc2cccc(-c3sc(N)nc3C)c2)cc1` (stereo unspecified), for which the Ki in test [1] was 234 nM; in test [2] it was 5250 nM; in [3], 7410 nM; in [5] it was 12900 nM. Moreover, the Kd is 4.5 nM in [2] and 16 nM in test [3].

Consider `C[C@@H](NC(=O)/N=C(\N)NCCCc1c[nH]cn1)c1ccccc1`, for which the Ki is 6.17 nM in test [1], 3980 nM in test [2], 8.51 nM in test [3] and 1.7 nM in test [5]. The Kd in test [2] was 4.5 nM; in [3] it was 16 nM.

Take `N/C(=N\C(=O)NCCCCCCCCNC(=O)/N=C(\N)NCCCc1nnc(N)s1)NCCCc1nnc(N)s1`: the Ki in [1] is 4.79 nM; in [2], 1820 nM; in test [3], 8910 nM; in test [5] it was 6920 nM. Also, the Kd in test [2] was found to be 4.5 nM; in test [3], 16 nM.

Consider `Cc1nc(N)sc1-c1cccc(N/C(N)=N/C(=O)NCc2ccccc2)c1`, for which the Ki in [1] was 302 nM; in test [2] it was 7240 nM; in [3] it was above 10000 nM; in [5] it was above 10000 nM. The Kd is 4.5 nM in test [2] and 16 nM in [3].

For `Cc1nc(N)sc1-c1ccc(N/C(N)=N/C(=O)NCCCCCCNC(=O)/N=C(\N)Nc2ccc(-c3sc(N)nc3C)cc2)cc1`, the Ki is 347 nM in test [1], 2140 nM in test [2], 2140 nM in test [3] and 1950 nM in test [5]. For the same compound, the Kd in test [2] worked out at 4.5 nM; in [3], 16 nM.

Consider `Cc1ccc(CC(C)CNC(=O)/N=C(\N)NCCCc2cnc(N)s2)cc1` (stereo unspecified), for which the Ki was 64.6 nM in [1]; 2510 nM in test [2]; 4470 nM in [3]; 4790 nM in [5]; 490 nM in test [8]; 229 nM in test [10]. Further, the EC50 in [6] was 77.6 nM; in [7] it was 4470 nM; in test [9], 1050 nM; in [11] it was 234 nM. Further, the Kd stood at 4.5 nM in [2] and 16 nM in [3].

Take `Cc1nc(N)sc1-c1ccc(N/C(N)=N/C(=O)NCC(C)CCCc2ccccc2)cc1` (stereo unspecified): the Ki in [1] was 316 nM; in [2], 7590 nM; in test [3], 6030 nM; in test [4] it was 7940 nM; in test [5] it was 7940 nM. Besides, the figures for the Kd in [2], in [3] and in test [4] were 4.5 nM, 16 nM and 3 nM, respectively.

`Cc1nc(N)sc1-c1cccc(N/C(N)=N/C(=O)NCC(C)CCCc2ccccc2)c1` (stereo unspecified): the Ki is 234 nM in test [1], 13200 nM in [2], 7080 nM in test [3] and 10700 nM in test [5]. Also, the Kd in test [2] was 4.5 nM; in test [3] it was 16 nM.

Regarding `Cc1nc(N)oc1CCCN/C(N)=N/C(=O)NCc1ccccc1`, the Ki in test [1] is 389 nM; in [2], 8910 nM; in [3], above 10000 nM; in [5], above 10000 nM. In addition, the Kd in test [2] is 4.5 nM; in test [3], 16 nM.

For the compound `CC(CCCc1ccccc1)CNC(=O)/N=C(\N)NCCCc1nnc(N)s1` (stereo unspecified), the Kd is 4.5 nM in test [2] and 16 nM in test [3]. Also, the Ki is 5130 nM in test [2]; 4900 nM in [3]; 3980 nM in test [5]; 447 nM in test [8]; 324 nM in [10]. In [9], this compound showed an EC50 of 468 nM.

`CCCN[C@H]1CCc2nc(N)sc2C1` [PRAMIPEXOLE] gave a Ki in test [1] of 13800 nM. Further, the EC50 in test [6] is 166 nM. In addition, the results for the Kd in test [2] and in test [3] were 4.5 nM and 16 nM, respectively.

Take `NCCCCCCCCNC(=O)/N=C(\N)NCCCc1nnc(N)s1`: the Ki is 33.1 nM in [1], 525 nM in test [2], above 10000 nM in [3] and above 10000 nM in [5]. Also, the Kd in test [2] was 4.5 nM; in test [3], 16 nM.

As for `CC(CCCc1ccccc1)CNC(=O)/N=C(\N)NCC1CCc2nc(N)sc2C1` (stereo unspecified), the Ki in test [1] was 110 nM; in [2] it was 3890 nM; in [3], 4070 nM; in test [4], 1740 nM; in test [5], 1740 nM. Further, the Kd was determined as 4.5 nM in [2], 16 nM in test [3] and 3 nM in [4].

As to `Cc1nc(N)sc1-c1ccc(N/C(N)=N/C(=O)NCC(C)C2CCCCC2)cc1` (stereo unspecified), the Ki in [1] is 309 nM; in test [2] it was 2880 nM; in [3] it was 7760 nM; in [5], 5620 nM. The values for the Kd in test [2] and in test [3] were 4.5 nM and 16 nM, respectively.

In the case of `Cc1nnc(CCCN/C(N)=N/C(=O)NCc2ccccc2)s1`, the Ki in test [1] was 5620 nM; in [2], 10700 nM; in test [3], above 10000 nM; in test [5], above 10000 nM. In addition, the Kd was determined as 4.5 nM in [2] and 16 nM in [3].

Take `Cc1nc(N)sc1-c1cccc(N/C(N)=N/C(=O)NCCCCCCNC(=O)/N=C(\N)Nc2cccc(-c3sc(N)nc3C)c2)c1`: the Ki is 380 nM in test [1], 1450 nM in [2], 2340 nM in [3] and 708 nM in test [5]. For the same compound, the figures for the Kd in [2] and in [3] were 4.5 nM and 16 nM, respectively.

Take `C[C@@H](NC(=O)/N=C(\N)NCCCn1cc(CN(C)C)nn1)c1ccccc1`: the Ki was 4470 nM in test [1], above 10000 nM in [2], above 10000 nM in [3] and 10200 nM in test [5]. The Kd in test [2] worked out at 4.5 nM; in [3], 16 nM.

For `Cc1nnc(CCCN/C(N)=N/C(=O)NCC(C)C2CCCCC2)s1` (stereo unspecified), the Ki in test [1] was 1050 nM; in test [2], 7080 nM; in test [3] it was above 10000 nM; in test [4] it was 11500 nM. The results for the Kd in [2], in test [3] and in test [4] were 4.5 nM, 16 nM and 3 nM, respectively.

Source of the values: ChEMBL document CHEMBL5149991 (J Med Chem, 2021).
